Measured values reported in PubChem BioAssay AID504524 (Sanford-Burnham Center for Chemical Genomics, 2011).
Calls of active or inactive are those of the source.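 Rule for the calls: active = mean EC50 below 10 µM; inactive = the rest.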

Molecular target: Apelin receptor (Homo sapiens) (UniProt P35414)
Test: APJ receptor agonists, beta-arrestin recruitment, SAR follow-up, cell-based, CHO-K1 AGTRL-1, PathHunter luminescence, set 5 (AID 504524)
Conditions: CHO-K1 AGTRL-1 PathHunter beta-arrestin
How it was run: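 Assay system: CHO-K1 cells, APJ and β-arrestin complementation reporter; incubation: overnight seeding, 90 min exposure at 25 °C, 60 min detection; dosing: compounds tested as a dose-response series; signal: β-Gal complementation luminescence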

Apelin receptor (Homo sapiens), sequence (P35414 whole entry, looked up): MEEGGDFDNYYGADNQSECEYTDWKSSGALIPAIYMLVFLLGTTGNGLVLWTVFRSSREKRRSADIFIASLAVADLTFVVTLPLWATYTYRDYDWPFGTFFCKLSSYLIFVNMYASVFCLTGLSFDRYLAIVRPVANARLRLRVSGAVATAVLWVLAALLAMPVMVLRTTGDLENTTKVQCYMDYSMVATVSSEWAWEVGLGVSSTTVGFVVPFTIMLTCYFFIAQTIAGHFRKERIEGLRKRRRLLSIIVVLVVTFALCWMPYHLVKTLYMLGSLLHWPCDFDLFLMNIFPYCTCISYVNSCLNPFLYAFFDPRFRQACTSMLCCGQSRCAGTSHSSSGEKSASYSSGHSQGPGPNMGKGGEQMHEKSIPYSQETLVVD

| EC50 | Structure (SMILES) |
| --- | --- |
| > 79 µM (inactive) | N#Cc1ccc(S(=O)(=O)ON=C2C=CC(=O)C(c3ccccc3)=C2)cc1 |
| 5.13 µM | CC1=CC(=O)C(C2CCCCC2)=C/C1=N/OS(=O)(=O)c1cccc(C#N)c1 |
| 5.68 µM | CC1=CC(=O)C(C(C)C)=C/C1=N/OS(=O)(=O)c1cccc(C)c1 |
| 2.61 µM | CC1=CC(=O)C(C2CCCCC2)=C/C1=N\OS(=O)(=O)c1cccc(Cl)c1 |
| 5.49 µM | CC1=CC(=O)C(C2CCCCC2)=C/C1=N/OS(=O)(=O)c1cccc(C)c1 |
| 3.59 µM | CC1=CC(=O)C(C2CCCCC2)=C/C1=N\OS(=O)(=O)c1c(Cl)cccc1Cl |
| 6.5 µM | CC1=CC(=O)C(C2CCCCC2)=C/C1=N\OS(=O)(=O)c1ccccc1Cl |
| > 79 µM (inactive) | Cc1cc(N=O)c(C(C)C)cc1O |
| inactive | CC1=CC(=O)C(C(C)C)=C/C1=N\OS(=O)(=O)c1cn(C)cn1 |
| > 79 µM (inactive) | Cc1cc(O)c(C(C)(C)C)cc1N=O |
| 6.36 µM | CC1=CC(=O)C(C2CCCCC2)=C/C1=N\OS(=O)(=O)c1cn(C)cn1 |
| 3.53 µM | CC1=CC(=O)C(C(C)C)=C/C1=N\OS(=O)(=O)c1c(Cl)cccc1Cl |

Further lines, the molecule ahead of its results:

| Structure (SMILES) | EC50 |
| --- | --- |
| O=C1C=CC(=NOS(=O)(=O)c2ccccc2)C=C1c1ccccc1 | > 79 µM (inactive) |
| CC1=CC(=O)C(C(C)C)=C/C1=N\OS(=O)(=O)c1cccc(Cl)c1 | 3.17 µM |
| CC1=CC(=O)C(C(C)(C)C)=C/C1=N\OS(=O)(=O)c1cn(C)cn1 | 10 µM |
| CC1=CC(=O)C(C(C)C)=C/C1=N/OS(=O)(=O)c1cccc(C#N)c1 | 1.96 µM |
| CC1=CC(=O)C(C(C)C)=C/C1=N\OS(=O)(=O)C1CCCCC1 | inactive |
| CC1=CC(=O)C(C2CCCCC2)=C/C1=N/OS(=O)(=O)c1cccc(Br)c1 | 6.03 µM |
| CC1=CC(=O)C(C(C)(C)C)=C/C1=N/OS(=O)(=O)c1cccc(C)c1 | 9.59 µM |
| CC1=CC(=O)C(C(C)(C)C)=C/C1=N\OS(=O)(=O)c1cccc(Cl)c1 | 7.8 µM |
| CC1=CC(=O)C(C(C)(C)C)=C/C1=N\OS(=O)(=O)c1ccccc1Cl | 8.69 µM |
| CC1=CC(=O)C(C(C)(C)C)=C/C1=N/OS(=O)(=O)c1cccc(Br)c1 | inactive |
| CC1=CC(=O)C(C(C)C)=C/C1=N/OS(=O)(=O)c1cccc(Br)c1 | 3.16 µM |
| COc1cccc(S(=O)(=O)O/N=C2\C=C(C3CCCCC3)C(=O)C=C2C)c1 | 5.53 µM |
| CC1=CC(=O)C(C(C)(C)C)=C/C1=N/OS(=O)(=O)c1cccc(C#N)c1 | 3.21 µM |
| COc1cccc(S(=O)(=O)O/N=C2\C=C(C(C)(C)C)C(=O)C=C2C)c1 | 7.96 µM |
| CC1=CC(=O)C(C(C)C)=C/C1=N\OS(=O)(=O)c1ccccc1Cl | 1.94 µM |
| COc1cccc(S(=O)(=O)O/N=C2\C=C(C(C)C)C(=O)C=C2C)c1 | 5.23 µM |
| CC1=CC(=O)C(C(C)(C)C)=C/C1=N\OS(=O)(=O)C1CCCCC1 | inactive |
| CC1=CC(=O)C(C(C)(C)C)=C/C1=N\OS(=O)(=O)c1c(Cl)cccc1Cl | 7.9 µM |
| CC(C)C1=CC(=NOS(=O)(=O)c2ccccc2)C=CC1=O | 4.96 µM |
